Screening results as filed in PubChem.
CHRM4 agonist: human M4 muscarinic receptor agonists, primary screen, CHO-K1 cells, Fluo-8 calcium fluorescence. AID 624127, 2012. actives 0.14% (n = 360,000). activation, % at 3 µM. CHO-K1 hM4/Gqi5; vehicle 0%, full acetylcholine response 100%;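 active means activation above the run mean over all test wells plus 3 SD, cut at about 32% in these data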;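 further: peak over basal fluorescence ratio per well then scaled between controls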
Target sequence (P08173 whole entry, looked up): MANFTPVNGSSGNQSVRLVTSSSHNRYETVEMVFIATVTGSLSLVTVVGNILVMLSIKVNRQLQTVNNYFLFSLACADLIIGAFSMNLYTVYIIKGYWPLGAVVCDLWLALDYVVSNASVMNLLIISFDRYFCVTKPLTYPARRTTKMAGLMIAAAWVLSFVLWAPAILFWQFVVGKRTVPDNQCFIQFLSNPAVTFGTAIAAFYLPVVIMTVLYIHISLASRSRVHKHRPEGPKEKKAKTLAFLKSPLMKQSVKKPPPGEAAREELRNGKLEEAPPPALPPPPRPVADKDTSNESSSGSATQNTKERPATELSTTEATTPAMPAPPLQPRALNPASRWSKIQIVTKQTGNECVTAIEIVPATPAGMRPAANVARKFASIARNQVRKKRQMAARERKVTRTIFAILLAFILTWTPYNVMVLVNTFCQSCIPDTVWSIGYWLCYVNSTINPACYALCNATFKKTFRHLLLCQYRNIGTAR
M5 antag: human M5 muscarinic receptor antagonists, primary screen, CHO cells, Fluo-8 calcium fluorescence. inhibition, % at 3 µM. CHO-hM5 cells, ACh EC80. actives 0.59% (n = 360,000). Muscarinic acetylcholine receptor M5 (Homo sapiens), P08912;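 active means inhibition above a per-plate cutoff, the mean of that plate's test compounds plus 3 SD, cut at about 27% in these data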
M4 PAM: human M4 muscarinic receptor positive allosteric modulators, primary screen, CHO-K1 cells, Fluo-8 calcium fluorescence. activation, % at 3 µM. Muscarinic acetylcholine receptor M4 (Homo sapiens), P08173. AID 624126, 2012. CHO-K1 hM4/Gqi5, ACh EC20; 0% = ACh EC20, 100% = maximal ACh. actives 0.4% (n = 360,000);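 active means activation above its plate's cutoff, the mean activation of sample wells plus 3 SD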
M4 antag: human M4 muscarinic receptor antagonists, primary screen, CHO cells, Fluo-8 calcium fluorescence | actives 0.73% (n = 360,000) | AID 624125, 2012 | inhibition, % at 3 µM | CHO-hM4 cells, ACh EC80;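 active means inhibition above its plate's cutoff, the mean inhibition of sample wells plus 3 SD, cut at about 27% in these data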
CHRM5 agonist: human M5 muscarinic receptor agonists, primary screen, CHO-K1 cells, Fluo-8 calcium fluorescence; actives 0.19% (n = 360,000); CHO-K1 hM5 cells; 0% DMSO wells, 100% maximal acetylcholine response; activation, % at 3 µM;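 active means activation above the run's mean over test compounds plus 3 SD, cut at about 23% in these data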;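 further: signal is peak over basal fluorescence ratio across the kinetic read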
M5 PAM: human M5 muscarinic receptor positive allosteric modulators, primary screen, CHO-K1 cells, Fluo-8 calcium fluorescence. CHO-K1 hM5, ACh EC20 PAM; 0% = ACh EC20, 100% = ACh EC100. activation, % at 3 µM. actives 0.3% (n = 360,000);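 active means activation above the run cutoff, the mean activation of all test compounds plus 3 SD, cut at about 18% in these data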
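System: CHO-K1 cell line with stable human muscarinic M5 receptor expression | Also added: EC20 acetylcholine as agonist stimulus | Compound: One concentration, 3 µM final (nominal) | Timing: Fluo-8 loading 80 min at 37 °C plus 30 min room temperature | Measured by: Fluo-8 calcium dye fluorescence, kinetic read | Read-out basis: % activation, ACh-normalized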
Large screens that a line does not name were inactive. This is a sample that favours compounds with a hit; in the whole collection about 1.8% have one here.

FC(F)(F)c1cc(CCN2CCNC[C@@H]2CC2CCCCC2)cc(C(F)(F)F)c1	M4 antag 29.1
Cc1cc(OCC(O)CN(C)C(=O)C(C)Oc2ccccc2)ccc1Cl (centres undefined)	none
CCC(CC)C(=O)N(C)c1c(C)nc2c(OCc3cccc(OC)c3)cccn12	none
Cc1ccc(C(=O)N2CCN(c3ccc(N4CCOCC4)nn3)CC2)cc1C	M4 PAM 18
O=C(CCCCl)NC(=S)Nc1ccc(N2CCOCC2)cc1	none
COc1ccc(C(=O)c2ccccc2)c(OCC(=O)N(C)C)c1	M4 PAM 23
COc1ccc(S(=O)(=O)N2CC3CCCN3c3cc(C(F)(F)F)ccc32)cc1 (centres undefined)	none
O=C(NC1CCCCC1)C(c1ccc(F)cc1)N(C(=O)c1csnn1)C1CC1 (centres undefined)	M4 PAM 19
CCOC(=O)N1CCN(C(=O)COC(=O)COc2c(C)cc(C)cc2C)CC1	M4 PAM 24
COc1cccc(C(=O)NCC[N+](C)(C)C)c1	none
O=C(CCC(=O)c1cccs1)NCc1ccccc1Cl	none
CC(C)N(CC#CCC(O)(c1ccccc1)c1ccccc1)CCO	none
O=C(CCn1cnc2ccccc2c1=O)Nc1ccc2c(c1)OCCO2	M5 PAM 25
O=C(O)CCC(=O)NNc1nc2ccccc2nc1-c1ccccc1	M5 PAM 19
O=C1NC(Cc2ccc(O)cc2)c2nc3ccccc3c(=O)n2-c2ncccc21 (centres undefined)	none
COc1ccc(CN(C(=O)CSc2nnc(-c3c[nH]c4ccccc34)o2)c2ccc(F)cc2)cc1OC	M4 antag 40.5
CC1Sc2ccc(S(=O)(=O)N(C)Cc3ccccc3)cc2NC1=O (centres undefined)	none
COc1cc(OC)cc(C(=O)N2CCC(n3c(C)nc4cc(F)ccc43)CC2)c1	M5 PAM 34
O=C(C1=C(O)C(=O)N(CCOCCO)C1c1cccc([N+](=O)[O-])c1)c1cccs1 (centres undefined)	M5 PAM 22
O=C(CCNC(=O)N1CC(=O)Nc2ccccc21)NCCc1cccc(F)c1	none
Cc1ccc([N+](=O)[O-])c(OCCN2CCCCCC2)c1	none
COc1ccc(NC(=O)CSc2nc(N)c(NC(=O)c3ccccc3F)c(=O)[nH]2)cc1	M4 PAM 17
O=C1c2cccc3c([N+](=O)[O-])ccc(c23)C(=O)N1c1nccs1	M4 antag 36.1
O=C(OCCN1CCOCC1)c1ccc(Cl)cc1Cl	M4 PAM 14.6
CCOC(=O)N1CCC(NC(=O)CC2C(=O)NCCN2Cc2cccc(F)c2F)CC1 (centres undefined)	none
CCCS(=O)(=O)N1CCN(C(=O)c2ccco2)CC1	M4 PAM 20, M5 PAM 19
CC(C)[C@H](NC(=O)OC(C)(C)C)c1nnc(S(=O)(=O)Cc2c(F)cccc2Cl)o1	M4 antag 43
Cc1oc2c(CN3CCCCC3)c(O)ccc2c(=O)c1-c1ccc(Br)cc1	M4 antag 30
O=[N+]([O-])c1cccc(S(=O)(=O)NCCCN2CCOCC2)c1	none
CC(=O)Nc1ccc2c(c1)C(=Nc1cccc(C)c1)c1ccccc1-2	M4 PAM 16
Clc1ccc(OCc2nc(-c3ccccn3)no2)c(Br)c1	none
Cn1cnc(C(=O)N2CCc3ccccc3C2)c1C(=O)N1CCc2ccccc2C1	none
Cc1ccc(S(=O)(=O)N2CCN(C(=O)CCC(=O)NCc3cccc(C(F)(F)F)c3)CC2)cc1	none
O=C(O)C1C2C=CC(C2)C1C(=O)NCc1cccs1 (centres undefined)	none
CCS(=O)(=O)N1CCN(c2ncnc3sc(C)c(C)c23)CC1	M4 PAM 21
CC1Oc2ccccc2N(CC(=O)c2ccc(F)cc2)C1=O (centres undefined)	none
Cc1ccccc1OCC(O)Cn1c(=N)n(Cc2ccccc2)c2ccccc21 (centres undefined)	M4 antag 27
CCCCN1C(=O)CCC(C(=O)O)C1c1ccc([N+](=O)[O-])cc1 (centres undefined)	none
Cc1sc2ncnc(Nc3ccccc3)c2c1C	none
O=C(Nc1ccc(Cl)cc1)N1CCC(c2nc(-c3ccc(F)cc3)no2)CC1	M5 antag 46.8
COc1ccc(OC)c(NC(=O)Nc2nc(C(N)C(C)C)cs2)c1 (centres undefined)	none
O=c1ccc(-c2n[nH]c(=S)n2-c2ccc(F)c(Cl)c2)n[nH]1	none
COc1ccc(Nc2c(CC(C)C)nc3nc(C)cc(C)n23)cc1	none
Cc1ccc(NC(=O)N2CCC(NC(=O)C(C)(C)C)CC2)cc1	M5 PAM 42
CCOc1ccc(Cl)cc1-c1cc(C(=O)NC2CCCCC2)[nH]n1	none
CCc1ccc2c(c1)Sc1ccccc1CC2N1CCN(C)CC1 (centres undefined)	M4 antag 33
CC(=O)Nc1ccc(NC(=O)C(C)OC(=O)C2CCCCC2)cc1 (centres undefined)	none
COC(=O)c1cnn(-c2ccccc2)c1C(OC)OC	M5 PAM 22.1
CC1=C(C)/C(=N\OS(=O)(=O)c2ccc(C)cc2)C=CC1=O	M4 antag 60
CCOC(=O)c1cnc2c(C(=O)OC)cccc2c1NCCN1CCOCC1	none
CN(C)S(=O)(=O)c1ccc(N2CCCC2)c(C(=O)OCC(=O)NC2(C#N)CCCCC2)c1	none
CN(C)Cc1cn(CC[C@@H]2CC[C@@H](NC(=O)Nc3ccccc3F)[C@@H](CO)O2)nn1	none
COC(C[C@@H](O)[C@H](C)[C@@H](O)COCc1ccccc1)OC	M4 antag 36
Cc1cccc(C)c1C(=NCCCN(C)C)c1ccccc1	M5 antag 80, M4 antag 38
O=C(NCCC1=CCCCC1)C(=O)NCCc1ccc(Cl)cc1	none
COc1cc(NC(=S)NCc2cccnc2)cc(OC)c1	none
CC(OC(=O)CCc1ccccc1)C(=O)Nc1ncc(Cl)cc1Cl (centres undefined)	none
O=C(NC(NNc1ccc([N+](=O)[O-])cc1)(C(F)(F)F)C(F)(F)F)c1ccc(Cl)cc1	M5 antag 27
Cc1cc(Oc2ccc(N)cn2)ccc1Cl	M5 antag 31, CHRM5 agonist 24
